Screening results (PubChem)
A selection: hits, their analogues and other compounds. The true share with any hit is near 0.85%.
OXTR potentiate – potentiates the human oxytocin receptor response. P30559. CHO-OTR cells, Fluo-8 calcium fluorescence, potentiator mode; 0% = oxytocin EC15, 100% = EC100. activation, % at 3 µM. actives 0.061% (n = 320,000). AID 2445;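 active = activation above that plate's cutoff, the mean activation of tested compounds plus 3 SD, cut at about 6.6% in these data, passing the limit was not always enough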;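 also: 100% uses oxytocin at 75 nM as the full agonist control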
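Assay system: CHO cell line stably expressing human OTR | Also added: Oxytocin at about EC15, sub-maximal agonist stimulus | Times: Compound 6 min at room temperature before oxytocin, 100 s read | Measured by: Fluo-8 intracellular calcium fluorescence, ex 470-495, em 515-575 nm | Controls: EC15 oxytocin alone as 0%, 75 nM oxytocin as 100%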
CRFBP-R2 agonist – agonists of human CRF-binding protein/CRF-R2 receptor complex. HEK293 CRF-R2/CRF-BP, calcium dye fluorescence (FLIPR); percent of saturating CRF peptide response. activation, % at 13.2 µM. actives 0.46% (n = 350,000);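 active = activation of at least 50%, plus an integration ratio under a set limit after plate pattern correction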;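 also: plate controls were neutral control wells without compound for no effect and CRF at EC100 for full effect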
V1aR counter – activates human V1a receptor in oxytocin agonist counter-screen. P37288. AID 2797. activation, % at 3 µM. CHO-V1R cells, Fluo-8 calcium fluorescence, agonist mode; 0% DMSO, 100% 3 nM vasopressin. actives 0.25% (n = 320,000);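 active = activation above the mean activation of all tested compounds plus 3 SD, per screening run, cut at about 20% in these data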;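 also: signal is peak over basal fluorescence ratio across a 100 second FLIPR read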
Target sequence (P37288 whole entry, looked up): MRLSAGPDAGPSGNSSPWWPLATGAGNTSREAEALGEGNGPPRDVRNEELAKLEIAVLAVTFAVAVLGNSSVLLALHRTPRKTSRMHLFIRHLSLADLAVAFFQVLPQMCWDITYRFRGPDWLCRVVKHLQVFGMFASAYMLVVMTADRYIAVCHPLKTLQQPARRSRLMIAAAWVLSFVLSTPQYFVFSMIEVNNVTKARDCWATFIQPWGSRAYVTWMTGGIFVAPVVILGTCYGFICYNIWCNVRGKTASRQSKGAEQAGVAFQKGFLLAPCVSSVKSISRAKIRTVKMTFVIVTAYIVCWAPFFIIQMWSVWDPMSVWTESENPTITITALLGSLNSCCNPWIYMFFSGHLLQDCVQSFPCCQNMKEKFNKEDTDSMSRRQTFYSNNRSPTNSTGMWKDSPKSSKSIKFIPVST
OXTR agonist – agonists of human oxytocin receptor; P30559; CHO-OTR cells, Fluo-8 calcium fluorescence; normalized: DMSO 0%, oxytocin 100%; activation, % at 3 µM; actives 0.32% (n = 320,000); AID 2435;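 active = activation above the mean of all tested compounds plus 3 SD, cutoff set per screening run, cut at about 20% in these data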;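 also: peak over basal fluorescence ratio from a 100 s FLIPR kinetic read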
TRPML3 ag – activates the human TRPML3 channel. Q8TDD5. HEK293 TRPML3-YFP, Fluo-8 calcium fluorescence; 100% = the carbachol control signal. activation, % at 3 µM. actives 0.29% (n = 220,000). AID 1448;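 active = activation above its plate's cutoff, the mean activation of the plate's test wells plus 3 SD, cut at about 12% in these data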;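 also: 0% = DMSO only wells and 100% = carbachol wells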
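Test system: HEK293 cells stably carrying human TRPML3-YFP; Doses: single dose, 3 µM final nominal compound, 0.3% DMSO final; Schedule: dye loading 1 h 37 °C then 30 min ambient, 125 s read; Technique: Fluo-8 calcium fluorescence; Benchmarks: high control carbachol 87 µM, low control DMSO.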
zfTRPN1 agonist – activates the zebrafish TRPN1 channel. activation, % at 3 µM. HEK293 zebrafish TRPN1-YFP, Fluo-8 calcium fluorescence; 100% = response to 87 µM carbachol. AID 1424. actives 0.18% (n = 220,000);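 active = activation above its plate's cutoff, the mean activation of test wells on that plate plus 3 SD, cut at about 19% in these data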;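 also: 0% = DMSO alone and 100% = 87 µM carbachol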
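Control set: carbachol 87 µM as high control, DMSO as low control; system: HEK293 stable line with zebrafish TRPN1-YFP; read-out: % activation versus carbachol response; detection: intracellular calcium fluorescence with Fluo-8; doses: single test compound dose, 3 µM nominal, 0.3% DMSO; schedule: dye 1 h 37 °C plus 30 min RT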
V1R ag confirm – human V1a receptor agonism, confirmation | shares compounds with V1aR counter | CHO-V1R cells, Fluo-8 calcium fluorescence, agonist | activation, % at 3 µM | actives 20% (n = 180);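 active = average activation exceeds primary screen hit cutoff, cut at about 21% in these data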;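 also: peak over basal fluorescence ratio during a 100 s FLIPR read; 0% = DMSO only wells and 100% = 3 nM vasopressin wells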
OXTR ag counter – OXTR agonism, counter-screen for V1R agonists; actives 10% (n = 180); activation, % at 3 µM; shares compounds with V1aR counter; AID 434969; CHO-OTR cells, Fluo-8 calcium fluorescence, agonist;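 active = mean activation over three repeats above the cutoff from the earlier oxytocin receptor agonist screen, cut at about 20% in these data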;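 also: peak over minimum fluorescence ratio within a 100 second FLIPR read; 0% = DMSO only wells and 100% = oxytocin high control wells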
The depositor's hits bear a star; . = no result given.

SMILES	OXTR potentiate	CRFBP-R2 agonist	V1aR counter	OXTR agonist	TRPML3 ag	zfTRPN1 agonist	V1R ag confirm	OXTR ag counter
c1ccc(N=C2SCCCS2)cc1	.	5.6	.	.	.	.	.	.
CCC[C@@H]1C[C@@H](C(=O)N[C@@H](C2O[C@H](SC)[C@H](O)[C@@H](O)[C@H]2O)[C@H](C)Cl)N(C)C1 (some centres not stated)	-1.5	-0.6	42.7*	0.8	0.7	-0.3	4.2	0.6
CS(=O)(=O)c1ccccc1C(=O)Nc1ccccc1Cc1ccccc1	1.4	-0.7	0.4	1.1	.	.	.	.
O=C(CSc1ccccc1)N1CCCC(Nc2ccccc2)C1 (configuration not stated)	-2.1	1.0	0.8	0.6	.	.	.	.
COC(=O)c1ccccc1NC(=O)C(C)n1nc(C)c2c(C)n(-c3ccccc3)nc2c1=O (configuration not stated)	-9.8	0.7	22.5*	1.1	.	.	-0.3	-0.7
CCCCCC(=O)NNC(=S)NC(=O)c1ccc([N+](=O)[O-])cc1	-0.9	15.9	0.4	-0.8	-0.1	-0.9	.	.
CSc1nnc(N2C(=O)C(O)=C(C(=O)c3ccco3)C2c2cccc(Cl)c2)s1 (configuration not stated)	-5.9	23.0	45.1*	10.3	.	.	19.6	15.8
CCOC(=O)N1CCc2c(sc(NC(=O)c3ccc(S(=O)(=O)N4CCCC4)cc3)c2C#N)C1	-2.3	2.3	1.1	-0.4	0.4	0.3	.	.
COc1ccc2c3c(ccc2c1)C(=O)/C(=C/O)CC3	.	1.7	.	.	.	.	.	.
Cc1ccc2nc3n(c(=O)c2c1)-c1cc2ccccc2cc1C(=O)NC3Cc1ccccc1 (configuration not stated)	.	0.3	.	.	.	.	.	.
C[C@H]1CN([C@@H](C)CO)C(=O)CCCn2nncc2CO[C@@H]1CN(C)S(=O)(=O)c1ccc(Oc2ccccc2)nc1	.	1.2	.	.	.	.	.	.
CCOc1cc(/C=C2\CCCc3c2nc2ccccc2c3C(=O)O)ccc1OC	1.3	201.0*	59.6*	7.4	.	.	-0.3	-0.2
Cc1ccc(C)c(C(C)NC(=S)NCc2ccc(F)cc2)c1 (configuration not stated)	-17.8	8.8	23.7*	15.7	.	.	4.7	8.6
CC(C)C(Cl)=NOC(=O)Nc1ccc(S(N)(=O)=O)cc1	.	-1.8	.	.	.	.	.	.
CCCOc1ccc(-c2c(C(=O)N/N=C/c3ccncc3)nnn2-c2nonc2N)cc1	-13.1	0.1	21.3*	8.7	.	.	-0.4	-0.5
Nc1nonc1-n1nnc(C(=O)N/N=C/c2cccnc2)c1CSc1ccc(Cl)cc1	-7.7	0.9	20.9*	15.0	.	.	3.1	4.8
CCOC(=O)CC1C(=O)NCCN1C(=S)NC(=O)c1ccc(C)c(Br)c1 (configuration not stated)	.	0.5	.	.	.	.	.	.
COC(=O)C1(c2ccccc2)NC(c2cccs2)C2C(=O)N(C)C(=O)C21 (configuration not stated)	-10.6	0.6	-0.5	-1.1	-0.6	-0.3	.	.
COc1cccc(-c2c(C(=O)N/N=C/c3ccsc3)nnn2-c2nonc2N)c1	-7.6	19.3	25.1*	8.1	.	.	17.2	4.9
COc1ccccc1N1C(=O)c2cccc3c(N(C)CCO)ccc(c23)C1=O	-10.0	110.5*	31.4*	18.4	.	.	18.4	11.3
O=C(NCc1ccco1)c1ccccc1NS(=O)(=O)c1ccc(Cl)s1	-9.4	14.8	8.1	12.2	2.5	2.1	.	.
